Screening results from PubChem BioAssay.
Shown are actives, neighbours in structure and some others; about 3.1% of the full set was active somewhere.
KCNK9 block = human KCNK9 channel inhibition. HEK293 KCNK9, FluxOR thallium flux fluorescence; stronger effect = lower value. B-score at 10 µM. actives 1.2% (n = 310,000). Q9NPC2;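 active = ratio B-score over 3 SD below the library mean, with starting fluorescence within 5 SD of its mean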;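 note: negative B-score means less thallium flux so channel inhibition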
hERG rescue = hERG (human) protection from proarrhythmic block; Q12809; CHO-hERG, FluxOR thallium flux, dofetilide IC70 present; activation (rescue from dofetilide block), less the hit threshold, % at 10 µM; actives 0.51% (n = 310,000); AID 1511;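 active = activation above the mean of controls blocked by dofetilide plus 5 SD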;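 note: thallium influx through hERG after potassium depolarization seen as dye fluorescence rise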
KCNQ1 block = blocks the human KCNQ1 potassium channel | P51787 | B-score at 10 µM | CHO-K1 KCNQ1, FluxOR thallium flux fluorescence; stronger effect = higher value | actives 1.3% (n = 310,000);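 active = compounds whose thallium flux B-score, printed positive for inhibition, exceeds three library SD while starting fluorescence stays within three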;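 note: channel opened by potassium depolarization with thallium stimulus after 20 min compound exposure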
Target sequence (P51787 whole entry, looked up): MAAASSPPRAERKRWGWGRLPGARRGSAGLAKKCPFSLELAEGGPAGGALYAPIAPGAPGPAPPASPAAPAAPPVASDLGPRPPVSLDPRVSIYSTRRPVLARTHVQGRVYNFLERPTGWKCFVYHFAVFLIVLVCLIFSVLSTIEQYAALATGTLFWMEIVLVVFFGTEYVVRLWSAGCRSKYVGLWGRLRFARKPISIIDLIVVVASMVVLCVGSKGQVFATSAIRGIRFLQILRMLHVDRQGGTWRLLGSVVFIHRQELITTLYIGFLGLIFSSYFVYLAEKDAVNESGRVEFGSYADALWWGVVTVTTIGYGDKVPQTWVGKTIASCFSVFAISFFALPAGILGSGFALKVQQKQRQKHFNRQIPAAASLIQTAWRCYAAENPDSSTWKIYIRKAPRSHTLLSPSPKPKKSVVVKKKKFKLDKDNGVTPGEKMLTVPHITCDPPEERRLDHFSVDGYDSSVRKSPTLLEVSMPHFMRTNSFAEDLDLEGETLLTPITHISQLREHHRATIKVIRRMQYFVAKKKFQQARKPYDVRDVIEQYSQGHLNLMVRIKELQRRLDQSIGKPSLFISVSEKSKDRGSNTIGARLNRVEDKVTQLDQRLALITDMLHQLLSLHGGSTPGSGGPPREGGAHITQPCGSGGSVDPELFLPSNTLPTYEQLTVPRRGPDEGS
KCNQ1 pot = potentiators or activators of human KCNQ1 potassium channel; P51787; CHO-K1 KCNQ1, thallium flux FluxOR fluorescence; stronger effect = higher value; B-score at 10 µM; actives 0.35% (n = 310,000);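 active = fluorescence ratio B-score, a plate-corrected score, at least three library SD, with initial intensity B-score within 5 SD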
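System: CHO-K1 cells stably expressing KCNQ1 / Medium: assay buffer for compound exposure, DMSO matched across wells / Reagent: thallium- and potassium-containing depolarizing buffer / Compound: one concentration, matched DMSO / Incubation: 20 min compound pretreatment at room temperature / Measured by: kinetic FluxOR fluorescence, 10 s baseline plus 110 s post-stimulus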
KCNK3 inh = human KCNK3 channel inhibition, primary screen; O14649; B-score at 10 µM; actives 0.84% (n = 340,000); CHO-KCNK3 thallium flux, FluxOR fluorescence; stronger effect = lower value;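 active = B-score under library mean minus 4 SD, starting fluorescence ratio at most library mean plus 5 SD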;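 note: more negative B-score means stronger inhibition of thallium flux through KCNK3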
KCNK9 block conf = human KCNK9 inhibitor confirmation; actives 43% (n = 4,900); shares compounds with KCNK9 block; HEK293 KCNK9 cells, FluxOR thallium flux fluorescence; inhibition, % at 10 µM;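 active = thallium signal inhibited by more than 5 SD of the compound-free buffer control wells, on both duplicate plates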
Kir21 sel = selectivity of KCNK9 modulators against mouse Kir2.1 | shares compounds with KCNK9 block | Kir2.1 cells, FluxOR thallium flux fluorescence | inhibition, % at 10 µM | actives 4% (n = 4,900) | AID 492993;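 active = thallium signal drop more than 5 SD beyond the mean of the no-compound control wells, seen in both duplicate plates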;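 note: signal is fluorescence rise after thallium addition divided by baseline fluorescence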
HEK293 Tl ctr = non-induced cell nonspecific activity of KCNK9 modulators; shares compounds with KCNK9 block; non-induced KCNK9-HEK293, FluxOR thallium flux; inhibition, % at 10 µM; actives 40% (n = 4,900); AID 492997;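 active = thallium signal drop beyond 5 SD of the untreated control mean, on both duplicate plates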
Each line names hits and unclear results; the compound was inactive in the other large screens (follow-up assays come after a bar, where shown).

CCc1ccc(CNC(=O)C2CCCN(S(=O)(=O)N3CC(C)CC(C)C3)C2)cc1 (centres undefined)	KCNK9 block -8.17 | KCNK9 block conf 38.0% | Kir21 sel inactive | HEK293 Tl ctr inactive
CC(C)(C)OC(=O)NCCCC[C@H](NC(=O)c1nc[nH]c1C(=O)N1CCc2ccccc2C1)C(=O)OC(C)(C)C	none
COc1ccc(OC)c(C2SCCN2S(=O)(=O)c2cccc(C(F)(F)F)c2)c1 (centres undefined)	KCNK9 block -15 | KCNK9 block conf inactive | Kir21 sel inactive | HEK293 Tl ctr 60%
COc1ccc(/C=N/Nc2nc(-c3ccc(Cl)cc3)cc(C(F)(F)F)n2)cc1OC	KCNQ1 block 6 | KCNK9 block conf inactive | Kir21 sel inactive | HEK293 Tl ctr inactive
CNC(=O)NC(=O)C(NC1CCCc2ccccc21)c1ccccc1 (centres undefined)	none
CC(C)C(CCNC(=O)CN1C(=O)c2ccccc2C1=O)c1ccco1 (centres undefined)	none
Cc1cc(S(=O)(=O)NCC(c2ccc(F)cc2)N2CCN(C)CC2)ccc1F (centres undefined)	none
Cc1ccccc1NS(=O)(=O)c1cc(C(=O)N2CCCC2)ccc1C	none
C=CCn1c(SCc2csc(C)n2)nc2sc3c(c2c1=O)CCC(C)C3 (centres undefined)	none | KCNK9 block conf inactive | Kir21 sel inactive | HEK293 Tl ctr inactive
Brc1ccccc1-c1nnc(CSc2nncn2-c2ccccc2)o1	none
CC(=O)c1cccc(NC(=S)Nc2ccn(Cc3cccc4ccccc34)n2)c1	none | KCNK9 block conf inactive | Kir21 sel inactive | HEK293 Tl ctr inactive
CCN(CCn1cccn1)C(=O)c1ccc2nc(Cc3ccc(OC)cc3)oc2c1	none
CO[C@H]1CC[C@@]2(C)[C@@H](CC[C@@H]3[C@@H]2CC[C@@]2(C)[C@H]3C[C@H](C(=O)N[C@@H](CCCN=C(N)N)C(=O)NCC(=O)N[C@@H](CC(=O)O)C(N)=O)O[C@]23CCCO3)C1	none (no result: KCNK9 block, hERG rescue, KCNQ1 block, KCNQ1 pot)
CCOC(=O)C1(CCOc2ccccc2)CCN(Cc2cccn2-c2ncccn2)CC1	none | KCNK9 block conf inactive | Kir21 sel inactive | HEK293 Tl ctr inactive
COc1ccccc1C(C)NC(=O)Cc1ccc(S(=O)(=O)N2CCOCC2)s1 (centres undefined)	none
Cc1cccc(NC(=O)CNC(=O)CN2C(=O)NC3(CCc4ccccc43)C2=O)c1C (centres undefined)	none (no result: KCNK9 block, hERG rescue, KCNQ1 block, KCNQ1 pot)
Cc1ccc(OCC(=O)Nc2ccc([N+](=O)[O-])cc2)cc1	none
O=C(NCC(c1ccco1)N1CCc2ccccc2C1)c1ccc(Br)cc1 (centres undefined)	none | KCNK9 block conf inactive | Kir21 sel inactive | HEK293 Tl ctr 35.0%
Cc1cc(Cl)ccc1C(=O)C1CCCN(C(=O)c2ccsc2)C1 (centres undefined)	none | KCNK9 block conf inactive | Kir21 sel inactive | HEK293 Tl ctr inactive
Cc1sc(NC(=O)CN(C(=O)c2ccccc2F)C2CCCC2)c(C(N)=O)c1C	none
COc1ccccc1/C=N/NC(=O)c1cccc(NC(=O)c2ccccc2C)c1	none
Cc1cc(/C=N/NC(=O)c2c(Br)cnn2C)c(C)n1-c1cccc(Br)c1	KCNK9 block -12 | KCNK9 block conf 54% | Kir21 sel inactive | HEK293 Tl ctr 29%
O=C(NCCc1ccc(C(F)(F)F)cc1)C1CCC(=O)N(CCCN2CCCC2=O)C1 (centres undefined)	none
Cc1cc(C(=O)Nc2ccc(Cl)cc2)c(C)n1Cc1cccs1	none | KCNK9 block conf inactive | Kir21 sel inactive | HEK293 Tl ctr inactive
O=C(Sc1ccc(Cl)cc1)c1cccc(Cn2cc(C(F)(F)F)ccc2=O)c1	KCNK9 block -14 | KCNK9 block conf 34% | Kir21 sel inactive | HEK293 Tl ctr 34%
CCCNc1nc(-c2ccccc2)c(C(=O)OCC)cc1C#N	none
CCOC(=O)/C(=N\Nc1cccc(C(F)(F)F)c1)N(CCOC)CCOC	KCNK9 block -8.3 | KCNK9 block conf 44% | Kir21 sel inactive | HEK293 Tl ctr 34%
O=C(O)c1ccc(NS(=O)(=O)c2cccc(C(=O)Nc3cccc(C(=O)O)c3)c2)cc1	none
Cc1ccc(OCCn2c(=S)[nH]c3ccccc32)c(C(C)C)c1	none | KCNK9 block conf inactive | Kir21 sel 42% | HEK293 Tl ctr inactive
